Test results from article PMC6800648 (Cell chemical biology, 2019).
Square brackets hold non-standard residues; d marks the D form. Peptide text beside a SMILES is read from it. * marks the point of attachment. Benzoyl(4-tBu) = CC(C)(C)c1ccc(C(=O)*)cc1; Lys(Et2) = CCN(CC)CCCC[C@H](N)C(=O)O

What was measured:
[1] = molecular target: T1, CBX7 (Mus musculus, UniProt Q8VDS3); experiment: Polycomb in-vivo Assay; assay type: cell-based
T1 sequence (Q8VDS3 2-69 limits assumed): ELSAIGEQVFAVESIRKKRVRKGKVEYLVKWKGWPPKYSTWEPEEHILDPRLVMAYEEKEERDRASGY

[2] = system: mESCs; experiment: CellTiter-Glo viability assay in mESCs; assay type: cell-based, mouse; details: 48 hr
In short: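 Mouse ES cells, 5,000 per well, exposed in technical triplicate for 48 hr at 37°C to a ten-point three-fold dilution series prepared from 50 mM DMSO stocks (0.2% DMSO final). Media-only wells served as negative controls. After equilibrating at room temperature, CellTiter-Glo was added, with 2 min shaking and 10 min settling, then luminescence read.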

[3] = molecular target: T2, CBX7 and RING1B (Mus musculus, UniProt Q8VDS3); experiment: ChIP-qPCR / ChIP-seq in mESCs; assay type: cell-based; details: 4 hours, 20 μM
T2 sequence (Q8VDS3 1-158): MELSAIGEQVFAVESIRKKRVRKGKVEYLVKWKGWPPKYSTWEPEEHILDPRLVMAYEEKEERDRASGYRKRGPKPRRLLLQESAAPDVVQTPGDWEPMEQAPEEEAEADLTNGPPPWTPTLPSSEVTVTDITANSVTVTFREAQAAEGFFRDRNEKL
T2 sequence (Q9CQJ4 2-336 partner limits assumed): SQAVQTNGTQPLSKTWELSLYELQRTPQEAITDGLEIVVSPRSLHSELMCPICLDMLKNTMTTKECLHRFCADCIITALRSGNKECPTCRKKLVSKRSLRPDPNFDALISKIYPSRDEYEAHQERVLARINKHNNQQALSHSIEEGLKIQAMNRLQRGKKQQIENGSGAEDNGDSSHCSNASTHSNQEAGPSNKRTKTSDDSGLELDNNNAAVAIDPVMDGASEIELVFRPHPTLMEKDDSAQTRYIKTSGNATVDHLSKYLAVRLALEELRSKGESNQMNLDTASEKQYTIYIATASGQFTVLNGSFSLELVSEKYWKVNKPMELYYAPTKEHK

[4] = molecular target: T3, CBX7 chromodomain (Homo sapiens, UniProt O95931); experiment: Fluorescence polarization; assay type: biochemical
T3 sequence (O95931 1-62): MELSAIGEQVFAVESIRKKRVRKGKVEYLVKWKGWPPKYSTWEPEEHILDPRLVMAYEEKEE
In short: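 Buffer: 25 mM Tris-HCl pH 7.4, 100 mM NaCl, 0.05% Tween-20, 2 mM DTT; 100 nM FAM-dsDNA or FAM-ANRIL-RNA; 0.2% DMSO; 30 min at RT. Compound titration: eight-point three-fold series from 100 µM with 30 µM CBX7 chromodomain. Ratio mode: CBX7 and test compound co-diluted at fixed 3:1 from 300 µM/100 µM. Polarisation normalised to a no-protein control; α fitted by the Stockton-Ehlert allosteric model.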

[5] = molecular target: T3, CBX7 chromodomain; experiment: Electrophoretic mobility shift assay; assay type: biochemical
In short: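 Buffer: 25 mM Tris-HCl pH 7.4, 100 mM NaCl, 0.05% Tween-20, 2 mM DTT. Compound runs used 150 µM CBX7 with 100 nM FAM-DNA probe and 50 µM test compound (0.3% DMSO); protein-only runs used a three-fold CBX7 series. Binding 20 min on ice. Native 10% Tris-glycine gel at 100 V, 4°C, 90 min in the dark. FAM fluorescence imaged, then Coomassie-stained.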

[6] = system: Polycomb target genes; experiment: RT-qPCR mRNA expression in HEK293 cells; assay type: cell-based, human; details: HEK293, 6 μM and 20 μM, 2 days
In short: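 HEK293 cells were treated with test compounds at 6 µM and 20 µM for 2 days. RNA was reverse-transcribed and Polycomb target transcripts were quantified by qPCR with ~100–150 bp amplicons.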

[7] = system: CBX7 chromodomain; details: ref Stuckey et al., 2016a, 2016b; cited from earlier work

SMILES: CCN(CC)CCCC[C@H](NC(=O)[C@H](CC(C)C)NC(=O)[C@H](C)NC(=O)[C@H](Cc1ccccc1)NC(=O)c1ccc(C(C)(C)C)cc1)C(=O)N[C@@H](CO)C(=O)OC [UNC3866, methyl N^2-(4-(tert-butyl)benzoyl)-L-phenylalanyl-L-alanyl-L-leucyl-N^6,N^6-diethyl-L-lysyl-L-serinate] ({Benzoyl(4-tBu)}-FAL[Lys(Et2)]S-OMe)
- EC50 [1]: 41.7 ± 2.24 µM
- mESC viability upon compound treatment [2]: non-toxic
- CBX7 and RING1B binding at PRC1 target TSSs [3]: more limited impact
- enhancement in CBX7 affinity for FAM-dsDNA ([4]; 1:3 ratio of compound to protein titration): negligible enhancement
- allosteric modulator class of oligonucleotide binding ([4]; FP data fit to the Stockton/Ehlert allosteric binding model): silent allosteric modulator (SAM)
- α (factor of enhancement of CBX7 affinity for the DNA probe) ([4]; Stockton/Ehlert allosteric binding model, 1:3 compound to CBX7, 100 nM FAM-dsDNA): 1.5
- binding to CBX7 by Coomassie stain (higher molecular weight band shifts) ([5]; EMSA gel): showed binding to CBX7
- effect on FAM-dsDNA binding to CBX7 ([5]; EMSA, 150 mM CBX7 and 100 nM FAM-dsDNA probe, 1:3 ratio of compound to CBX7): did not have any effect
- effect on transcription of Polycomb target genes [6]: either no or a mild effect
- fold more potent than fragments of the endogenous H3K27me3 peptide [7]: > 100 fold
